Source: paper PMC6512341 (ACS chemical neuroscience, 2018)

Assays:
acetylated histone 3 = experiment: Histone acetylation in N2a cells; type: cell-based; settings: compared to vehicle
How it was run: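 N2a cells treated at 1 µM or 10 nM; reference HDAC inhibitors served as positive controls. Histones extracted by kit; protein by micro BCA. Samples denatured in reducing buffer at 95 °C for 5 min and blotted to PVDF. Blocked in 5% BSA/TBST 1 h at RT; primaries overnight: acetyl-H3 K9+K14 1:1000, histone 4 1:1000. Ratios normalized to vehicle; n = 4; one-way ANOVA vs vehicle.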

MDR1 = experiment: Permeability studies in MDCK-MDR1 cells; type: in vitro ADME; settings: dog, MDCK-MDR1
Fmr1^−/− mice [1] = experiment: Novel object recognition task; type: in vivo; settings: 20 mg/kg IP
[2] = tested on: TA98, TA100, TA1535, TA1537, WP2 uvrA; experiment: Ames test; type: cell-based, Salmonella typhimurium, Escherichia coli; settings: presence and absence of S9 mix
Fmr1^−/− mice [3] = experiment: Temporal order memory task; type: in vivo; settings: 20 mg/kg IP
CYP2D6 = CYP2D6 (Homo sapiens, UniProt P10635); experiment: CYP inhibition, 2D6; type: in vitro ADME
CYP2D6, sequence (P10635 whole entry): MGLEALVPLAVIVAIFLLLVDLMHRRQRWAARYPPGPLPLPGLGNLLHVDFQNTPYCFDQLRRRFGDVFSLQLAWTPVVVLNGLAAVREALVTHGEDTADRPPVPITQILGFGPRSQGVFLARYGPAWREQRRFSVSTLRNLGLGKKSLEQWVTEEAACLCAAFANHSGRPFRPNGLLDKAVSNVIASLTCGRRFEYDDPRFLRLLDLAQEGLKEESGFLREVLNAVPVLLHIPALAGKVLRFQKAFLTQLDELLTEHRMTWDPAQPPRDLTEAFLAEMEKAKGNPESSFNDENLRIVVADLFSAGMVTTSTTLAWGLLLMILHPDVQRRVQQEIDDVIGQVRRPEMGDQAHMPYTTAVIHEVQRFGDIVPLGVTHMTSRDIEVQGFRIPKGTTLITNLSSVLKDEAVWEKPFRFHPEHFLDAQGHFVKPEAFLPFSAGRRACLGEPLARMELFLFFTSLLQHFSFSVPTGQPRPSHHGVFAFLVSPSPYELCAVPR

[4] = Liver microsomal stability, mouse; type: in vitro ADME; settings: liver microsomes
acetylated α-tubulin [5] = experiment: α-Tubulin acetylation studies in HEK293 cells; type: cell-based; settings: 0.01, 0.1, 1, and 10 μM
How it was run: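 HEK293 cells plated 24 h ahead and treated at 70% confluency with 10 nM–10 µM. Lysed in MPER with protease inhibitors; 2 µg protein boiled, run on 12% gel, transferred to PVDF. Blocked in 5% milk/TBST; anti-acetyl-tubulin 1:3000 overnight at 4 °C, then HRP secondary 1:5000; ECL. Reprobed for total α-tubulin at 1:1000. Densitometric ratio normalized to 10 µM reference HDAC6 inhibitor; n = 3–4; one-way ANOVA vs vehicle.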

acetylated α-tubulin [6] = experiment: Immunoblot of acetylated α-tubulin in mouse hippocampus; type: in vivo, mice; settings: 20 mg/kg, 2 h after treatment
How it was run: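 Male C57BL/6 WT and Fmr1−/− mice, 8–10 weeks old, given 20 mg/kg IP twice daily on days 1–2, plus a dose 1 h before cognitive testing on days 3 and 4. Hippocampi taken 2 h after treatment and homogenized in Tris pH 7.4 lysis buffer with protease and phosphatase inhibitors. Spun at 20,800 × g for 10 min; Bradford assay. 10 µg protein run on SDS-PAGE to nitrocellulose; acetyl-α-tubulin and α-tubulin antibodies at 1:4000.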

CYP1A2 = target: T1, CYP1A2 (Homo sapiens, UniProt P05177); experiment: CYP inhibition, 1A2; type: in vitro ADME
T1 sequence (P05177 1-516): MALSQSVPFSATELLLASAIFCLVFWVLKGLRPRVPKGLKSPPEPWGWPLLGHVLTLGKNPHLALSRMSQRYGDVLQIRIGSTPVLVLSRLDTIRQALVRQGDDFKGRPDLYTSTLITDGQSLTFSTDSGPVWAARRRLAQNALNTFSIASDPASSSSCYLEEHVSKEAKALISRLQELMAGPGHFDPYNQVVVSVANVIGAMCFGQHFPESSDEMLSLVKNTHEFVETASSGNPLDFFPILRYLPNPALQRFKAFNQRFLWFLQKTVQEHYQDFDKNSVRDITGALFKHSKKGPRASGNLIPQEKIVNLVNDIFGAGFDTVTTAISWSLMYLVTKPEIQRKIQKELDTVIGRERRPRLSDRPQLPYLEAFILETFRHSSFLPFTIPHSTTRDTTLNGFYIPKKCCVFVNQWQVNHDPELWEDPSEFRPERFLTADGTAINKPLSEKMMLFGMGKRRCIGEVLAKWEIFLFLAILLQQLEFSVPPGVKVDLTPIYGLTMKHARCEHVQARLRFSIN

[7] = Hepatocyte stability, human; type: in vitro ADME; settings: hepatocytes
hERG = hERG (Homo sapiens, UniProt Q12809); experiment: hERG test in HEK293 cells; type: cell-based
hERG, sequence (Q12809 whole entry): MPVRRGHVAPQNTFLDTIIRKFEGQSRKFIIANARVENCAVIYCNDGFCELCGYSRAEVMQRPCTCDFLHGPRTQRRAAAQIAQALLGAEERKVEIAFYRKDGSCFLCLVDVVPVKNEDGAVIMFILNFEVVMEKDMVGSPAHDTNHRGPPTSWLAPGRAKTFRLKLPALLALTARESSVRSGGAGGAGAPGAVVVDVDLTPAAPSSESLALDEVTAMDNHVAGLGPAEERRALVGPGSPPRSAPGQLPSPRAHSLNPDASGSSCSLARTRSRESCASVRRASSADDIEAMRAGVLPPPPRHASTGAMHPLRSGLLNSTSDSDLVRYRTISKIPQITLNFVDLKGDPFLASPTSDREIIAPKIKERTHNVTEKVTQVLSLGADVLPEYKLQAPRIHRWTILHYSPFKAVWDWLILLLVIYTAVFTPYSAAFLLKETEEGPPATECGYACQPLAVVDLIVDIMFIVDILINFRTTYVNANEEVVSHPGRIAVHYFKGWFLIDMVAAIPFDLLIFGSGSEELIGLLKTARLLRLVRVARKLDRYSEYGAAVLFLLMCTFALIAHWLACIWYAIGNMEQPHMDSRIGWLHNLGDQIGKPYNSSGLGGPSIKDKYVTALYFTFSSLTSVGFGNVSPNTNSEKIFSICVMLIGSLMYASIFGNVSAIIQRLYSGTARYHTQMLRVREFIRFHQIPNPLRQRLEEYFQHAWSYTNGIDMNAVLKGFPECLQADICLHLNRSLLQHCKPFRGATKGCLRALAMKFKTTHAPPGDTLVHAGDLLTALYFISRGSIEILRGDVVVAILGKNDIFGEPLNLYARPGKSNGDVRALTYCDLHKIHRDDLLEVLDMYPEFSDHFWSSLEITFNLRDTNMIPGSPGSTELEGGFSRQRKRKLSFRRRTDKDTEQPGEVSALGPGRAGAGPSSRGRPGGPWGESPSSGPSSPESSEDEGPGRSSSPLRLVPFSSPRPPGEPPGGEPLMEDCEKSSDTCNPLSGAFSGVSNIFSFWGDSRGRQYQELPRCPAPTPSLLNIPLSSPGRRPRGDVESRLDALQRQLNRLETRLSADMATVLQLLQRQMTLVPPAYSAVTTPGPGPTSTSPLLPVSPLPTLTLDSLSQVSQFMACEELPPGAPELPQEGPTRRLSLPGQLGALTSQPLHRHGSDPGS

[8] = Hepatocyte stability, mouse; type: in vitro ADME; settings: hepatocytes
CYP2C9 = CYP2C9 (Homo sapiens, UniProt P11712); experiment: CYP inhibition, 2C9; type: in vitro ADME
CYP2C9, sequence (P11712 whole entry): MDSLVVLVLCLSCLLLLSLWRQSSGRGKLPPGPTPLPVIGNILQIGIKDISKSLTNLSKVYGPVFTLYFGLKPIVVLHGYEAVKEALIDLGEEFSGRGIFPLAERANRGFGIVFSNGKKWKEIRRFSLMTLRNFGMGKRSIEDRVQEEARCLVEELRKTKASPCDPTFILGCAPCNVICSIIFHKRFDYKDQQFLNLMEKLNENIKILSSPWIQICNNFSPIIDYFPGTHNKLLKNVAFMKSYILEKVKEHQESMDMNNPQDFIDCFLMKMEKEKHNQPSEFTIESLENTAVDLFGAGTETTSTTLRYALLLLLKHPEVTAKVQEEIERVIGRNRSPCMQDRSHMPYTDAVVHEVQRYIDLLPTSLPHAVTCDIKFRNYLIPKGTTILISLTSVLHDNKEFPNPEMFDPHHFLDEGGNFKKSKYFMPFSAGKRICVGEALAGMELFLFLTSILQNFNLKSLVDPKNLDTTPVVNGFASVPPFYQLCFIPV

[9] = Pilot brain and plasma pharmacokinetic studies of SW-100; type: in vivo, C57BL/6 male mice; settings: male, C57BL/6, mouse, ip, 20 mg/kg
CYP3A4 = CYP3A4 (Homo sapiens, UniProt P08684); experiment: CYP inhibition, 3A4; type: in vitro ADME
CYP3A4, sequence (P08684 whole entry): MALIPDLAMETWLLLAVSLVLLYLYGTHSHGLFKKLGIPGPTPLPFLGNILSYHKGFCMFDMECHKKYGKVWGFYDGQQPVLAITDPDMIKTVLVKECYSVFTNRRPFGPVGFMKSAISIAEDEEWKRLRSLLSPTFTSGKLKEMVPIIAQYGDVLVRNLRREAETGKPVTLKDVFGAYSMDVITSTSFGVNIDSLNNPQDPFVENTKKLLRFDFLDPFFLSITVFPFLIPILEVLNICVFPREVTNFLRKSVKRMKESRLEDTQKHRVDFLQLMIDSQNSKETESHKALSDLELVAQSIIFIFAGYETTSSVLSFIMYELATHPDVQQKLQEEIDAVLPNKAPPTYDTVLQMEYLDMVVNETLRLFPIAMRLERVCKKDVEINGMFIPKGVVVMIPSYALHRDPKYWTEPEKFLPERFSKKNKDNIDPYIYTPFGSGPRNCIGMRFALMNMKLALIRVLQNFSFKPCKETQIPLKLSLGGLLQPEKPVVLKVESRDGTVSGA

[10] = Liver microsomal stability, human; type: in vitro ADME; settings: liver microsomes
CYP2C19 = CYP2C19 (Homo sapiens, UniProt P33261); experiment: CYP inhibition, 2C19; type: in vitro ADME
CYP2C19, sequence (P33261 whole entry): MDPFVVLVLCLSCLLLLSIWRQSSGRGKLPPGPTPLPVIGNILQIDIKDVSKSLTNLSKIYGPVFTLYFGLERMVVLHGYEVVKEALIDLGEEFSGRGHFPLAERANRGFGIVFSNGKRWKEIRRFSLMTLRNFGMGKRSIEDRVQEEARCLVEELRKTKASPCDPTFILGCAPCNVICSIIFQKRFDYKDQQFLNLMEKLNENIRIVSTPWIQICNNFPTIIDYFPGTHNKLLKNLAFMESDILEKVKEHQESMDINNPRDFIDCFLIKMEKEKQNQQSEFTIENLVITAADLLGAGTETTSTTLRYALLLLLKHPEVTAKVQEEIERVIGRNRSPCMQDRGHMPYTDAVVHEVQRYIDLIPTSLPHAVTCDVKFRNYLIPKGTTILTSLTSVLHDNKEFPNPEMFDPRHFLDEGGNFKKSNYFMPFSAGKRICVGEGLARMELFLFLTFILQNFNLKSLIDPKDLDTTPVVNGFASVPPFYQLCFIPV

In the case of `O=C(NO)c1ccc(CN2CCCc3cc(Cl)ccc32)cc1` [SW-100, 4-((6-Chloro-3,4-dihydroquinolin-1(2H)-yl)methyl)-N-hydroxybenzamide], the “levels of acetylated histone 3 to histone 4” value (acetylated histone 3) is reported as under 1.5 fold, the Papp A→B at 2 h (MDR1) is reported as 4.58 ×10⁻⁶ cm/s and the Papp B→A at 2 h (MDR1) is reported as 2.33 ×10⁻⁶ cm/s. For the same compound, the “novel object recognition: time exploring novel versus familiar object” value (Fmr1^−/− mice [1]; Fmr1^−/− mice) was “spent significantly more time exploring the novel object than the familiar object”, the novel object recognition (Fmr1^−/− mice [1]; WT mice) was “did not alter the novel object recognition of WT mice” and the Ames test [2] was “negative”. For the same compound, the “temporal order: time exploring first versus most recent object” value (Fmr1^−/− mice [3]) was “spent significantly more time exploring the first object compared to the most recent object presented”, the inhibition at 10 µM (CYP2D6) was 2.51% and the half-life [4] was 23 min. The “effect on acetylated α-tubulin levels (in words)” value (acetylated α-tubulin [5]) was “more obvious increase in the acetylated α-tubulin levels in a dose-dependent manner”, the “acetylated α-tubulin levels in the hippocampus” value (acetylated α-tubulin [6]; Fmr1^−/− mice) was “significantly increased” and the “hippocampal α-tubulin acetylation” value (acetylated α-tubulin [6]; WT mice) was “no significant influence”. It also gave an inhibition at 10 µM (CYP1A2) of 20.5%, a half-life [7] of 30 min and an IC50 (hERG) of 12.2 µM. It also gave a half-life [8] of 10 min, an inhibition at 10 µM (CYP2C9) of 18.8% and a concentration at 1 h ([9]; brain) of 142 ± 52.3 ng/mL. For the same compound, the concentration at 4 h ([9]; brain) was 11.5 ± 0.3 ng/mL, the Kp at 1 h ([9]; brain/plasma) was 2.44 and the concentration at 1 h ([9]; plasma) was 58.2 ± 24.9 ng/mL. The concentration at 4 h ([9]; plasma) was 2.52 ± 0.13 ng/mL, the inhibition at 10 µM (CYP3A4) was -0.63% and the half-life [10] was 23 min. It also gave an inhibition at 10 µM (CYP2C19) of 83.2%.
